Laboratory results: ChEMBL document CHEMBL1765057, “Pyrazolo[4,3-d]pyrimidine bioisostere of roscovitine: evaluation of a novel selective inhibitor of cyclin-dependent kinases with antiproliferative activity” (J Med Chem, 2011)
Calls of active or inactive are those of the source. The rule behind the calls is not given here.

Legend:
[1] = tested on: RPMI-8226; assay: Cytotoxicity against human RPMI8226 cells after 72 hrs by fluoroskan ascent microplate reader analysis; format: functional, cell-based; conditions: RPMI-8226, 72 h
In short: (§1)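 Cells were grown in DMEM with 10% FCS and 4 mM glutamine at 37 °C under CO2, then plated at densities suited to each line. Compounds were added as 3-fold dilutions in triplicate for 72 h.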

[2] = tested on: U-266; assay: Cytotoxicity against human U266 cells after 72 hrs by fluoroskan ascent microplate reader analysis; format: functional, cell-based; conditions: U-266, 72 h; in short: as §1
[3] = tested on: HOS; assay: Cytotoxicity against human HOS cells after 72 hrs by fluoroskan ascent microplate reader analysis; format: functional, cell-based; in short: as §1
[4] = tested on: A549; assay: Cytotoxicity against human A549 cells after 72 hrs by fluoroskan ascent microplate reader analysis; format: functional, cell-based; conditions: A549, 72 h; in short: as §1
[5] = target: Casein kinase II (Homo sapiens) (UniProt P67870+P68400+P19784); assay: Inhibition of human recombinant CK2 at 10 uM; format: protein-complex assay
[6] = target: Ribosomal protein S6 kinase alpha-5 (Homo sapiens) (UniProt O75582); assay: Inhibition of human recombinant MSK1 at 10 uM
Chain of Ribosomal protein S6 kinase alpha-5 (Homo sapiens) (O75582 whole entry, looked up): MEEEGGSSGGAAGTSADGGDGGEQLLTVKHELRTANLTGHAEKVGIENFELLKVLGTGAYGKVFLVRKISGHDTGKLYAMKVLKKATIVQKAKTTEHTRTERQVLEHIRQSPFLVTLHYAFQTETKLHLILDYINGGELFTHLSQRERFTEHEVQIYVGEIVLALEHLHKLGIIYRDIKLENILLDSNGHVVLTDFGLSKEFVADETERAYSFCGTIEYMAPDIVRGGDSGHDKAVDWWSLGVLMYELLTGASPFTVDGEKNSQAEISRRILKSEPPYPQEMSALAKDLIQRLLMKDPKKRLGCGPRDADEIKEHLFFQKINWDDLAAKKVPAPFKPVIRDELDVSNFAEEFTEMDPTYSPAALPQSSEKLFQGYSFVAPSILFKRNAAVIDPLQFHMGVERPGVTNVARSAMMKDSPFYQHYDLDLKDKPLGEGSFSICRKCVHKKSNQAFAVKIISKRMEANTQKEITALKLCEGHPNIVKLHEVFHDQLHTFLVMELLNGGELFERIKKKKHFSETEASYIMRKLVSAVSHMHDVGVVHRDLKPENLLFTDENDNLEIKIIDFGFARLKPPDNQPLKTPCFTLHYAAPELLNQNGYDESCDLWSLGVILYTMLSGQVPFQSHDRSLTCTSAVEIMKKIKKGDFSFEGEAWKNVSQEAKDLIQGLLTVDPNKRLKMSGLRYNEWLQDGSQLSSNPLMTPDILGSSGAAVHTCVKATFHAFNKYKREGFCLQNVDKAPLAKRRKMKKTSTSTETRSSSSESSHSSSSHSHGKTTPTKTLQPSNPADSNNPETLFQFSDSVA

[7] = target: T1, Retinoblastoma-associated protein (Homo sapiens) (UniProt P06400); assay: Inhibition of retinoblastoma protein in human MCF7 cells assessed as reduction of CDK1 level at 2.5 to 40 uM after 24 hrs by immunoblotting; format: cell-based
T1 sequence (whole entry): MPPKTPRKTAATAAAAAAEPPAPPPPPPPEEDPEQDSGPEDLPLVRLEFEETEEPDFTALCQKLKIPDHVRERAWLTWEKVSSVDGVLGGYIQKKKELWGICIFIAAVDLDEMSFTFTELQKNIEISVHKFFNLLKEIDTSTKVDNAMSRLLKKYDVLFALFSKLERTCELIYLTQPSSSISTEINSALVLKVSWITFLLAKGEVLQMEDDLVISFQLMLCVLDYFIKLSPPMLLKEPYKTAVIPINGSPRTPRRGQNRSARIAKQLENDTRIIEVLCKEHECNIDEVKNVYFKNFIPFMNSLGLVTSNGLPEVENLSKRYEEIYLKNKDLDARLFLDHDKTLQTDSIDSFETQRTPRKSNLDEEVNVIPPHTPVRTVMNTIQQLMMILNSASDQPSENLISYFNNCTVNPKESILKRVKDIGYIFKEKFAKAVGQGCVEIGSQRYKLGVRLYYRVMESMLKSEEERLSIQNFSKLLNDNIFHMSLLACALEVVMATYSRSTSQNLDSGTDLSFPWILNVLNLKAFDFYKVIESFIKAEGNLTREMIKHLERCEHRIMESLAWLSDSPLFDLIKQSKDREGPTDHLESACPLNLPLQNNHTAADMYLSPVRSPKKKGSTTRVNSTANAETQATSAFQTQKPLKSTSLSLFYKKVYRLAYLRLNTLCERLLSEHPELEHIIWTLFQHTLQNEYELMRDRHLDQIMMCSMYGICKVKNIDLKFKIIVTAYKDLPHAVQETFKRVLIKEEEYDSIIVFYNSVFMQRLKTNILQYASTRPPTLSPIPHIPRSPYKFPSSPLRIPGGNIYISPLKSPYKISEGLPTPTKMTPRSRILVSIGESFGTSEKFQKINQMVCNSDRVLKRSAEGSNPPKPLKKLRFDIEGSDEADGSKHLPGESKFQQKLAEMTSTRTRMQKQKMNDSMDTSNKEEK
In short: (§2)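 Asynchronous, exponentially growing MCF-7 cells were exposed 24 h to a range of concentrations. Total lysates were made in Laemmli buffer, run on SDS-PAGE and blotted to nitrocellulose. Membranes were probed overnight at 4 °C with specific or phosphospecific antibodies (pRb S249/T252, S780, S795, S807/811), with tubulin as loading control and ECL detection.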

[8] = target: T1, Retinoblastoma-associated protein (Homo sapiens); assay: Inhibition of retinoblastoma protein in human MCF7 cells assessed as reduction of cyclin E level at 2.5 to 40 uM after 24 hrs by immunoblotting; format: cell-based; in short: as §2
[9] = tested on: MCF7; assay: Cell cycle arrest in human MCF7 cells assessed as decrease in S phase cell population after 24 hrs using propidium iodide and BrdU staining by flow cytometry; format: functional, cell-based
In short: (§3)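 Subconfluent MCF-7 cells were treated for 24 h at a range of concentrations. They were pulse-labelled with 10 μM BrdU for 30 min at 37 °C, then trypsinized and fixed in ice-cold 70% ethanol. DNA was denatured in 2 M HCl and neutralized with borate. Cells were stained with fluorescein anti-BrdU and with propidium iodide plus RNase A, then analysed by flow cytometry at 488 nm.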

[10] = tested on: MCF7; assay: Cell cycle arrest in human MCF7 cells assessed as reduction of actively replicating DNA level at 80 uM after 24 hrs using propidium iodide and BrdU staining by flow cytometry; format: functional, cell-based; in short: as §3
[11] = tested on: RPMI-8226; assay: Cell cycle arrest in human RPMI8226 cells assessed as reduction of actively replicating DNA level at 80 uM after 24 hrs using propidium iodide and BrdU staining by flow cytometry; format: functional, cell-based
In short: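 Asynchronously growing RPMI-8226 multiple myeloma cells were exposed for 24 h. Cells were double-stained with propidium iodide and BrdU and analysed by flow cytometry for G1, S, G2/M and BrdU-positive fractions. The subG1 population was taken as indicative of apoptosis.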

[12] = tested on: RPMI-8226; assay: Induction of apoptosis in human RPMI8226 cells assessed as induction of PARP cleavage after 24 hrs by immunoblot analysis; format: functional, cell-based
In short: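 RPMI-8226 cells were treated continuously for 24 h, and total lysates were made in Laemmli buffer, run on SDS-PAGE and blotted to nitrocellulose. Loading was checked with Ponceau-S. Membranes were blocked in milk or BSA, probed overnight at 4 °C with antibodies to PARP, caspase-3 and Mcl-1, then peroxidase secondary (1:2000), with ECL detection.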

[13] = tested on: RPMI-8226; assay: Induction of apoptosis in human RPMI8226 cells assessed as increase in caspase3 activation after 24 hrs by immunoblot analysis; format: functional, cell-based
[14] = tested on: RPMI-8226; assay: Induction of apoptosis in human RPMI8226 cells assessed as induction of caspase7 activation at 20 uM after 24 hrs by immunoblot analysis; format: functional, cell-based; conditions: in the assay text read “by fluorogenic assay” for “by immunoblot analysis”
In short: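 RPMI-8226 cells were treated continuously for 24 h and lysed in CHAPS extraction buffer (pH 7.4) on ice, then clarified, with protein equalized by Bradford. Lysates were incubated 1 h with 100 μM Ac-DEVD-AMC in PIPES/DTT buffer (pH 7.3), with 100 μM Ac-DEVD-CHO added for negative controls. Fluorescence was read at 355/460 nm.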

[15] = target: Cellular tumor antigen p53 (Homo sapiens) (UniProt P04637); assay: Induction of p53-dependent transcriptional activity in human ARN8 cells assessed as beta-galactosidase activity after 24 hrs by immunofluorescence assay; format: cell-based
Chain of Cellular tumor antigen p53 (Homo sapiens) (P04637 whole entry, looked up): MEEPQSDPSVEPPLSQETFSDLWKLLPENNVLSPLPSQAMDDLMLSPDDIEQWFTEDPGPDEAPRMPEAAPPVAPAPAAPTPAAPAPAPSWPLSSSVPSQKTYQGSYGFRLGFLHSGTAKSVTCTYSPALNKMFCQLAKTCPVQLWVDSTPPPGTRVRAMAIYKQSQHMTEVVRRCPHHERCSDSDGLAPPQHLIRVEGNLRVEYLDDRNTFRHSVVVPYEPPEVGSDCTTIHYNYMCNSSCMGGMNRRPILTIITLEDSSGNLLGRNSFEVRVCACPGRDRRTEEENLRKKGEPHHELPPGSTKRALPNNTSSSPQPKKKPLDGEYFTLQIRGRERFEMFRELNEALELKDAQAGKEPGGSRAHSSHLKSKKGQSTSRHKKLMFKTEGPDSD
In short: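 ARN8 melanoma cells stably carrying the p53-responsive pRGCΔfoslacZ reporter were exposed to inhibitors for 24 h, permeabilized with 0.3% Triton X-100 for 15 min, and given MUG substrate (final 80 μM). Fluorescence was read at 355/460 nm after 1 h. Data are mean ± SD of three independent experiments.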

[16] = target: Cyclin-dependent kinase 5/CDK5 activator 1 (Homo sapiens) (UniProt Q00535+Q15078); conditions: at 10 µM
Chain of Cyclin-dependent kinase 5/CDK5 activator 1 (Homo sapiens) (Q00535 whole entry): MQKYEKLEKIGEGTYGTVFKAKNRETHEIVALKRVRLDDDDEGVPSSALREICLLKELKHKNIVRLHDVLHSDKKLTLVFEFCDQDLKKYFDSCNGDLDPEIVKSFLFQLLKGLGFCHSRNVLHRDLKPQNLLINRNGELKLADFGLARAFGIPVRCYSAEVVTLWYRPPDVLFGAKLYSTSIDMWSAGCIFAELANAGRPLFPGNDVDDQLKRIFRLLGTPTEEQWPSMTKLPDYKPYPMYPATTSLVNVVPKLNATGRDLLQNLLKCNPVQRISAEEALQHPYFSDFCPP
Chain of Cyclin-dependent kinase 5/CDK5 activator 1 (Homo sapiens) (Q15078 99-307 partner limits assumed): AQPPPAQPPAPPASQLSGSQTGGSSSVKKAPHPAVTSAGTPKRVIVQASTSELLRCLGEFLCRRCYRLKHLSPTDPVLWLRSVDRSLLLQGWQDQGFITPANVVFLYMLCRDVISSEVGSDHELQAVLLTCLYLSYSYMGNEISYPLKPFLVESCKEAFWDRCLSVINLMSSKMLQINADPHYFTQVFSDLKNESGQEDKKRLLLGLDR

inhibition [5]: 19%
inhibition [6]: 39%
inhibition [7]: inactive
inhibition [8]: inactive
Activity [15]: Dose-dependent effect
inhibition [16]: 95%
Compound: CC[C@H](CO)Nc1nc(NCc2ccccc2)c2[nH]nc(C(C)C)c2n1
IC50 [1]: 3.6 µM
IC50 [2]: 4.9 µM
IC50 [3]: 7.5 µM
IC50 [4]: 7.1 µM
Activity [9]: Active
Activity [10]: Active
Activity [11]: Active
Activity [12]: Active
Activity [13]: Active
Activity [14]: Active
